In experiment [1] the test system is Human gammaherpesvirus 8. Nature of the experiment: Inhibition of KSHV protease at 10 uM by fluorogenic activity assay. In short, it runs like this: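 Screen: protease at 2 μM final in 25 mM potassium phosphate pH 8, 150 mM KCl, 0.1 mM EDTA, 1 mM DTT. Compound at 10 μM final (1% DMSO) preincubated 30 min at 30°C. Ac-PVYtQA-ACC (P6) substrate added to 160 μM final. Fluorescence (ex 380/em 460 nm) followed 1 h at 30°C. Hit defined as ≥50% drop in initial velocity versus uninhibited control.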

Experiment [2] can be described thus: Inhibition of KSHV protease by fluorogenic activity assay. On the set-up: species or system Human gammaherpesvirus 8.
Experiment [3] relates to Human gammaherpesvirus 8. Kind of experiment: Ratio of Kcat to Km in KSHV protease at 7 uM. In short, it runs like this:
(§1)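 Michaelis–Menten kinetics in 100 μl with 1 μM KSHV Pr in assay buffer. P6 substrate at 80, 40, 30, 20, 10, 6, 4 and 2 μM, crossed with inhibitor at 10, 7, 5, 3, 1 and 0 μM. Initial velocities converted at 2364 rfu per μM substrate. […] Mean ± s.d. (n=3).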

The subject of experiment [4] is Human gammaherpesvirus 8. Nature of the experiment: Induction of KSHV protease Trp109 mutant dimerization disruption up to 30 uM by size exclusion chromatography.
Experiment [5] has as its system Human gammaherpesvirus 8. Kind of experiment: Ratio of Kcat to Km in KSHV protease at 10 uM. In short, it runs like this:
as §1

Experiment [6] relates to T1, Capsid scaffolding protein (Human herpesvirus 8 type P (isolate GK18) (HHV-8) (Kaposi'ssarcoma-associated herpesvirus)), Q2HRB6 [M197D].
T1 sequence (whole entry): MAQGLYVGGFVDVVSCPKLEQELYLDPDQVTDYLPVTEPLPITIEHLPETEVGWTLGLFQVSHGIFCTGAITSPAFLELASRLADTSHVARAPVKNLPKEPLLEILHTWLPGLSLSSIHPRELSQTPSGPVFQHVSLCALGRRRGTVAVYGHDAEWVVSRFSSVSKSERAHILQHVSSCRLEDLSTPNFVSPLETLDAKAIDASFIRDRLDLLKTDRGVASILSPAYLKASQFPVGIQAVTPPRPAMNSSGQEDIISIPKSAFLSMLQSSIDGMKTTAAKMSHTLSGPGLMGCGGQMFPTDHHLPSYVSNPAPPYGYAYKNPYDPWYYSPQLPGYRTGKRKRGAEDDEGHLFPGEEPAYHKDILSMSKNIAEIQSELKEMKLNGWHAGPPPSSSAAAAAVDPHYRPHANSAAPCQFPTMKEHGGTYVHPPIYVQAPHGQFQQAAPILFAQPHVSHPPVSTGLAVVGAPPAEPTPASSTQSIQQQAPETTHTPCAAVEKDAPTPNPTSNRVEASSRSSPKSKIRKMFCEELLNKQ
Nature of the experiment: Inhibition of KSHV protease M197D mutant at 170 uM by 1H-15N-HSQC NMR. The following applies: Human gammaherpesvirus 8.

For experiment [7], the system named is Human gammaherpesvirus 8. Nature of the experiment: Activity at KSHV protease at 1 uM. In a few lines: as §1
For experiment [8], the system named is Human gammaherpesvirus 8. Kind of experiment: Induction of KSHV protease dimerization disruption at 30 uM by size exclusion chromatography. In short, it runs like this:
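KSHV protease (S204G background) at 5 μM in 25 mM potassium phosphate pH 8, 150 mM KCl, 0.1 mM EDTA, 1 mM DTT, incubated with 30 μM compound for 30 min at 30°C (1% DMSO). Dimer and monomer were resolved by elution peaks. DMSO control.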

Experiment [9] relates to Human gammaherpesvirus 8. Nature of the experiment: Ratio of Kcat to Km in KSHV protease at 5 uM. In a few lines:
as §1

The test system of experiment [10] is Human gammaherpesvirus 8. Kind of experiment: Ratio of Kcat to Km for KSHV protease at 1 uM. In short, it runs like this:
as §1

Experiment [11] deals with Human gammaherpesvirus 8. Nature of the experiment: Activity at KSHV protease at 5 uM. In short, it runs like this:
as §1

In experiment [12] the target is Granzyme B (Homo sapiens) (UniProt P10144). Kind of experiment: Inhibition of granzyme B-mediated aggregation at 30 uM after 30 mins by spectrophotometry in presence of Triton X-100.
Chain of Granzyme B (Homo sapiens) (P10144 whole entry): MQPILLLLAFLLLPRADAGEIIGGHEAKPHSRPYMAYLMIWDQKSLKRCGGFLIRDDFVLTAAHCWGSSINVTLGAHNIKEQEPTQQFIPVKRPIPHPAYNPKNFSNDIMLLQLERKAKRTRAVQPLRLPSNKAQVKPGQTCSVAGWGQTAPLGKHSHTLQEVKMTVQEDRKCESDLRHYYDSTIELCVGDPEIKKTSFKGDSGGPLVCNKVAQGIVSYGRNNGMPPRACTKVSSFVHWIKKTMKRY
Experiment [13] deals with Human gammaherpesvirus 8. Nature of the experiment: Mixed inhibition of KSHV protease at 1 to 10 uM. In a few lines:
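1 μM KSHV protease in pH 8 phosphate assay buffer with Ac-PVYtQA-ACC substrate at 80, 40, 30, 20, 10, 6, 4 and 2 μM, and inhibitor at 10, 7, 5, 3, 1 and 0 μM. Initial velocities were converted with 2364 rfu per μM substrate.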

Experiment [14] has as its system Human gammaherpesvirus 8. Kind of experiment: Activity at KSHV protease at 7 uM. In a few lines:
as §1

For experiment [15], the system named is Human gammaherpesvirus 8. Nature of the experiment: Activity at KSHV protease at 10 uM. In short, it runs like this: as §1
Experiment [16] relates to Human gammaherpesvirus 8. Nature of the experiment: Inhibition of KSHV protease dimerization at 30 uM by size exclusion chromatography.
The test system of a further experiment is Human betaherpesvirus 5. Nature of the experiment: Inhibition of CMV protease at 10 uM by fluorogenic activity assay. In a few lines:
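CMV protease, expressed from a provided plasmid, run in the KSHV Pr fluorogenic assay format with KSHV Pr buffer and reagents, including the P6 ACC hexapeptide substrate.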

The subject of experiment [17] is Human gammaherpesvirus 8. Nature of the experiment: Ratio of Kcat to Km in KSHV protease at 3 uM. In a few lines: as §1
Experiment [18] has as its target Granzyme B (Homo sapiens) (UniProt P10144). Nature of the experiment: Inhibition of granzyme B-mediated aggregation at 30 uM after 30 mins by spectrophotometry in absence of Triton X-100.
In experiment [19] the test system is Human gammaherpesvirus 8. Kind of experiment: Activity at KSHV protease at 3 uM. In a few lines:
as §1

Each structure is given as a SMILES string. Active and inactive are the calls of the source.

As usually defined, the inhibition is the drop in the measured response relative to a control, in per cent. With `O=C(O)c1ccc(NC(=O)c2ccc(CC3CCCCC3)nc2)c(Cc2ccccc2)c1`, in the experiment on Human gammaherpesvirus 8 [1], the inhibition came out at 10%.
Broadly, the IC50 is the midpoint of a concentration-inhibition curve. Lower therefore signals higher potency. Turning to `O=C(O)c1ccc(NC(=O)c2cccc(CC3CCCCC3)c2)c(Cc2ccccc2)c1`, the midpoint of inhibition in experiment [2], the IC50, lay at 8.8 µM. Moreover, the inhibition with Human gammaherpesvirus 8 [1] is 56.6%.
The kcat/Km is the turnover number divided by the Michaelis constant. By Km is commonly meant the substrate concentration at which the rate is half of its maximum. For `O=C(O)c1ccc(NC(=O)c2cccc(CC3CCCCC3)n2)c(Cc2ccccc2)c1`, the kcat/Km is 280 M⁻¹ s⁻¹ in the experiment with Human gammaherpesvirus 8 [3]; 153 M⁻¹ s⁻¹ in the experiment on Human gammaherpesvirus 8 [5]; 398 M⁻¹ s⁻¹ in the experiment on Human gammaherpesvirus 8 [9]; 997 M⁻¹ s⁻¹ in the experiment on Human gammaherpesvirus 8 [10]; 673 M⁻¹ s⁻¹ with Human gammaherpesvirus 8 [17]. Further, the outcome in the experiment on Human gammaherpesvirus 8 [4] was inactive. The inhibition result (in experiment [6]; in the experiment on Human gammaherpesvirus 8 [13]; in the experiment on Human gammaherpesvirus 8 [16]) was “Active” throughout. Also, the Km with Human gammaherpesvirus 8 [7] was found to be 13.6 µM; in the experiment on Human gammaherpesvirus 8 [11], 21.2 µM; in the experiment on Human gammaherpesvirus 8 [14] it was 23.9 µM; with Human gammaherpesvirus 8 [15] it was 27.4 µM; with Human gammaherpesvirus 8 [19], 16.5 µM. Moreover, the outcome with Human gammaherpesvirus 8 [8] was Active. In addition, the results for the inhibition with Human gammaherpesvirus 8 [1] and in the experiment on Human betaherpesvirus 5 were 82.7% and 92%, respectively. Besides, the inhibition result in [12] and in [18] was “inactive” each time.
In the experiment with Human gammaherpesvirus 8 [1], `COC(=O)c1ccc(NC(=O)c2cccc(CC3CCCCC3)c2)c(Cc2ccccc2)c1` gave an inhibition of 9.4%.
On to `O=C(O)c1ccc(NC(=O)c2ccccc2CC2CCCCC2)c(Cc2ccccc2)c1`, for which, in the experiment on Human gammaherpesvirus 8 [1], the inhibition turned out to be 14.8%.
Still for that read-out and setting: next, `O=C(O)c1ccc(NC(=O)c2ccc(CC3CCCCC3)cc2)c(Cc2ccccc2)c1`: 24%.
Regarding `Oc1c(Cl)cc(Cl)c(Cl)c1Cc1c(O)c(Cl)cc(Cl)c1Cl`, the inhibition entry in experiment [12] was “inactive”. Besides, the inhibition entry in experiment [18] is “Active”.
`O=C(O)c1ccc(NC(=O)c2cncc(CC3CCCCC3)c2)c(Cc2ccccc2)c1` gave an inhibition in the experiment on Human gammaherpesvirus 8 [1] of 7.9%.
In experiment [2], `COc1ccc(C(=O)Nc2ccc(C(=O)O)cc2Cc2ccccc2)cc1CC1CCCCC1` had a concentration for half-maximal inhibition (IC50) of 16.4 µM. Further, the inhibition in the experiment on Human gammaherpesvirus 8 [1] amounted to 51.1%.

The record behind these values is ChEMBL document CHEMBL1212726, “Inhibition of a viral enzyme by a small-molecule dimer disruptor” (Nat Chem Biol, 2009).
